SMILES strings stand for the structures.

The values below come from ChEMBL document CHEMBL1128281 (J Med Chem, 1995).

The test system of test [1] is Rattus norvegicus. Description: Pole climb escape failures of rats was determined after 1 hr of intraperitoneal administration of the compound. The format is functional. To be noted: ip. Summed up:
(§1)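 Male Long Evans rats trained to 80% avoidance in a discrete-trial signaled pole-climb paradigm: 25 trials per 50 min session, maximum 26 s of shock per trial. Distilled water or drug was given ip, 6 per dose group, at a 60 min pretreatment. Avoidance responses and escape failures were compared with water controls. ED50 by linear regression.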

For test [2], the system named is Rattus norvegicus. Description: Social interaction of rats was determined after 1 hr of intraperitoneal administration at […]. The format is functional.
The test system of test [3] is Rattus norvegicus. Description: Intracranial self stimulation in rat was determined after 1 hr of intraperitoneal administration of the compound. Particulars: ip. The format is functional. Summed up:
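Male Wistar rats (300–400 g) with chronic electrodes in the medial forebrain bundle at the preoptic level, trained after 2 weeks of recovery to lever-press for biphasic square-wave pulse trains. Once baseline responding was stable, drug was given (3–6 per dose group) and compared with nondrug controls. ED50 was calculated by linear regression on percent change from control.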

For test [4], the system named is Rattus norvegicus. Description: Side effect liability of compound at intraperitoneal dose of 0.5 mg/kg on 6.2 (A9 units)dopamine neurons in the nigrostriatal in rat. Type of test: functional.
For test [5], the system named is Rattus norvegicus. Description: Antagonistic activity administered intraperitoneally on head twitches induced by 5- HTP. The format is functional. To be noted: ip. Summed up:
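Male Wistar rats (180–280 g), groups of eight. L-5-HTP given ip (240 mg/10 mL distilled water with Tween 80); compounds given ip 30 min after 5-HTP. At 60 min post-5-HTP, head twitches were counted for 10 min per rat under white noise, then expressed as percent change from vehicle. Dose–response used 3–4 dose groups; ED50 by linear regression.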

For test [6], the system named is Rattus norvegicus. Description: Pole climb avoiding activity in rats was determined after 1 hr of intraperitoneal administration of the compound. Type of test: functional. To be noted: ip. Summed up: as §1
For test [7], the species on record is Rattus norvegicus. Description: Ability to block apomorphine-induced stereotypy in rats. The format is functional. Summed up:
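Male Wistar rats (150–250 g), 6–10 per dose group, given distilled water or test drug ip; apomorphine 1.5 mg/kg sc 50 min later. Rats were placed singly in cages and scored 10 min afterwards for continuous stereotyped licking or sniffing. Inhibition was the number of animals protected versus controls. ED50 was obtained by probit analysis.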

Another test is filed under the species Mus musculus. Description: Ability to inhibit apomorphine-induced climbing behavior in mice. Type of test: functional. Summed up: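 Male CD-1 mice (18–30 g) were adapted for 1 h in wire-mesh cages, 8 per dose group. Distilled water or drug was given ip 30 or 60 min before apomorphine 1.5 mg/kg sc.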
In test [8] the test system is Rattus norvegicus. Description: Antipsychotic efficacy of compound at intraperitoneal dose of 0.5 mg/kg on 6.8 (A10 units) dopamine neurons in the mesolimbic region of rat. Type of test: functional.
Test [9] concerns Rattus norvegicus. Description: Induction of catalepsy in rats was determined after 2 hr of intraperitoneal administration of the compound. The format is functional. Particulars: ip. Summed up: (§2)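 Male Wistar rats (150–250 g), 6–10 per dose group, dosed ip with distilled water or drug. Each hour for 6 h, forepaws were placed on an elevated wooden bar; remaining there 60 s counted as cataleptic.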

Test [10] concerns Rattus norvegicus. Description: Social interaction of rats was determined after 1 hr of intraperitoneal administration at 10 mg/kg. The format is functional. Summed up:
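Pairs of male Wistar rats (200–275 g) were acclimated to the arena for 8 min on two consecutive days. On day 3, unfamiliar rats (six pairs/group) got drug or vehicle, and 30 or 60 min later they were paired and observed for 5 min. Social interaction time and total activity were compared with controls by one-way ANOVA and Duncan's test.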

For test [11], the system named is Rattus norvegicus. Description: Side effect liability of compound at intraperitoneal dose of 20 mg/kg on 13.7 (A9 units)dopamine neurons in the nigrostriatal in rat. Type of test: functional. Summed up:
(§3)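 Male Wistar rats (280–360 g) were dosed ip once daily for 21 days with compound suspended in distilled water plus 1 drop Tween 80; vehicle rats served as controls. Sampling began 2 h after the last dose under chloral hydrate anesthesia (400 mg/kg ip). Spontaneously active A9 and A10 dopamine units were counted per 12 tracks. Groups were compared by one-way ANOVA with Newman–Keuls post hoc.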

Test [12] relates to Rattus norvegicus. Description: Induction of catalepsy in rats was determined after 1 hr of intraperitoneal administration at 80 mg/kg. The format is functional. Summed up:
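Male Wistar rats (150–250 g, 6–10/dose group) were dosed ip with compound or distilled water. Every hour for 6 h after dosing, the forepaws were placed on an elevated wooden bar, and a rat was scored cataleptic if the paws stayed on the bar for 60 s.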

Test [13] concerns Rattus norvegicus. Description: Antipsychotic efficacy of compound at intraperitoneal dose of 20 mg/kg on 1.8 (A10 units) dopamine neurons in the mesolimbic region of rat. The format is functional. Summed up:
as §3

Test [14] has as its system Rattus norvegicus. Description: Antipsychotic efficacy of compound at intraperitoneal dose of 5 mg/kg on 6.1 dopamine neurons in the mesolimbic (A10) units in rat. The format is functional.
Test [15] concerns the target T1, 5-hydroxytryptamine receptor 1A (Mus musculus, UniProt Q64264).
T1 sequence (Q64264 whole entry): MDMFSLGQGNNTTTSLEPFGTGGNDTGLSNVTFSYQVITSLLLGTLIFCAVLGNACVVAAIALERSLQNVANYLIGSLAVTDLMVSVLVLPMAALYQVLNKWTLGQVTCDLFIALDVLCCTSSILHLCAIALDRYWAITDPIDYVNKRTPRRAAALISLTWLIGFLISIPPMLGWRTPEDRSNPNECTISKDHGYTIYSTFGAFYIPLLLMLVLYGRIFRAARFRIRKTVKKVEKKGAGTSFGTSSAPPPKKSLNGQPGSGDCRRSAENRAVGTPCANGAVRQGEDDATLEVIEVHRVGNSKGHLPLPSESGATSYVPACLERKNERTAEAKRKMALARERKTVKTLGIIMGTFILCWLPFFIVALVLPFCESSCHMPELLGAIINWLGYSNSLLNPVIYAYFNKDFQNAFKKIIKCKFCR
Description: Binding affinity against 5-hydroxytryptamine 1A receptor was determined using [3H]-8-OH-DPAT radioligand.

The test system of test [16] is Rattus norvegicus. Description: Social interaction of rats was determined after 1 hr of intraperitoneal administration at 1 mg/kg. The format is functional. Summed up: (§4)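 Pairs of male Wistar rats (200–275 g) were acclimated to the arena for 8 min on two days. On day 3, unfamiliar pairs were formed, six pairs per group, and dosed with drug or vehicle. Interaction time and total activity were compared by one-way ANOVA with Duncan's test.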

In test [17] the target is 5-hydroxytryptamine receptor 2A (Bos taurus, UniProt Q75Z89). Description: Binding affinity against 5-hydroxytryptamine 2 receptor was determined using [ [3H]spiperone radioligand.
Chain of 5-hydroxytryptamine receptor 2A (Q75Z89 whole entry): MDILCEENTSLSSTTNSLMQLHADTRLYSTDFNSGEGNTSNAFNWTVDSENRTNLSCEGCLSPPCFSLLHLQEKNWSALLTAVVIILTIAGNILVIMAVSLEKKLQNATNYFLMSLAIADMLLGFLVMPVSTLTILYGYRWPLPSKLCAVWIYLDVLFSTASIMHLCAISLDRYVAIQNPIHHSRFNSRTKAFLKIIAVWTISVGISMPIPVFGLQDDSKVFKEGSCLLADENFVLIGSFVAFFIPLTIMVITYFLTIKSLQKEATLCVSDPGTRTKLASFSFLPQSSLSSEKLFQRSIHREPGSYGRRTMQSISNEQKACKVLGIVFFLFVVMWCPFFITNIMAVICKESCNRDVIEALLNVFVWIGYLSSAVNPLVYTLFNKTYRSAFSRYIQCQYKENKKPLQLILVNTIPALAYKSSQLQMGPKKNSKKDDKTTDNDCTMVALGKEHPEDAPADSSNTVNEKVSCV
In test [18] the test system is Rattus norvegicus. Description: Induction of catalepsy in rats was determined after 1 hr of intraperitoneal administration of the compound. Particulars: ip. Type of test: functional. Summed up: as §2
Test [19] deals with Rattus norvegicus. Description: Antipsychotic efficacy of compound at intraperitoneal dose of 10 mg/kg on 6.1 (A10 units)dopamine neurons in the mesolimbic in rat. The format is functional.
For test [20], the target named is Muscarinic acetylcholine receptor M3 (Rattus norvegicus, UniProt P08483). Description: Binding affinity against Muscarinic acetylcholine receptor using [3H]quinuclidinyl benzilate.
Chain of Muscarinic acetylcholine receptor M3 (P08483 whole entry): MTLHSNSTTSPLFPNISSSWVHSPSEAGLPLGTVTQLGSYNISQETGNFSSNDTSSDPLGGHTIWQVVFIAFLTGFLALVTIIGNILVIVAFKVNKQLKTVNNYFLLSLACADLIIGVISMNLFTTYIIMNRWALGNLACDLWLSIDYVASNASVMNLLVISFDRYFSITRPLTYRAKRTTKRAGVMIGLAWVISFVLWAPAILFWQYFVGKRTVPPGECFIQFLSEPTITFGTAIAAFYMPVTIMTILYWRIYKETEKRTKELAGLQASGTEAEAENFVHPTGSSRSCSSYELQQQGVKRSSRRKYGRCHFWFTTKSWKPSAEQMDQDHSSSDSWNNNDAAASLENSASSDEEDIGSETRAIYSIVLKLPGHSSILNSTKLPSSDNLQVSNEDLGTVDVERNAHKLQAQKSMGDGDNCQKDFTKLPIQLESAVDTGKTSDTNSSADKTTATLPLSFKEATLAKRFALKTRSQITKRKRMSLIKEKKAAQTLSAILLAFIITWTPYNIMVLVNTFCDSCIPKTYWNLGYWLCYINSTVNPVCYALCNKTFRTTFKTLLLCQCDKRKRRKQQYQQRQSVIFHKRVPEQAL
Test [21] deals with Serotonin 2 (5-HT2) receptor (Rattus norvegicus, UniProt P30994+P08909+P14842). Description: Affinity for 5-hydroxytryptamine 2 receptor binding sites by its ability to displace [3H]spiperone from rat frontal cortex.
A further test has as its target D(1A) dopamine receptor (Mus musculus, UniProt Q61616). Description: Binding affinity against Dopamine receptor D1 was determined using [3H]SCH-23390 radioligand.
Test [22] concerns Rattus norvegicus. Description: Side effect liability of compound at intraperitoneal dose of 10 mg/kg on 16.1 (A9 units) dopamine neurons in the nigrostriatal in rat. The format is functional.
Test [23] concerns the target Sigma non-opioid intracellular receptor 1 (Homo sapiens, UniProt Q99720). Description: Binding affinity against sigma receptor using [3H]-( +)-SKF10,047 radioligand.
Test [24] deals with Rattus norvegicus. Description: Side effect liability of compound at intraperitoneal dose of 5 mg/kg on 16.1 (A9 units)dopamine neurons in the nigrostriatal in rat. The format is functional.
Test [25] relates to Rattus norvegicus. Description: Intracranial self stimulation in rat was determined after 1 hr of oral administration of the compound. Type of test: functional.
The subject of test [26] is Rattus norvegicus. Description: Social interaction of rats was determined after 1 hr of intraperitoneal administration at 0.5 mg/kg. The format is functional. Summed up: as §4

Chain of Sigma non-opioid intracellular receptor 1 (Q99720 whole entry): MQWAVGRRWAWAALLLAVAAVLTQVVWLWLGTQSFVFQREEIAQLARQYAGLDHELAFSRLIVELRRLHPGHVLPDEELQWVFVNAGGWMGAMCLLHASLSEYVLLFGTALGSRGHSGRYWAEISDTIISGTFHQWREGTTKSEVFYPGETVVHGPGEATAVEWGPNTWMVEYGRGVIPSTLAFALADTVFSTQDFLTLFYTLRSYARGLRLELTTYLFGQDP
Chain of D(1A) dopamine receptor (Q61616 whole entry): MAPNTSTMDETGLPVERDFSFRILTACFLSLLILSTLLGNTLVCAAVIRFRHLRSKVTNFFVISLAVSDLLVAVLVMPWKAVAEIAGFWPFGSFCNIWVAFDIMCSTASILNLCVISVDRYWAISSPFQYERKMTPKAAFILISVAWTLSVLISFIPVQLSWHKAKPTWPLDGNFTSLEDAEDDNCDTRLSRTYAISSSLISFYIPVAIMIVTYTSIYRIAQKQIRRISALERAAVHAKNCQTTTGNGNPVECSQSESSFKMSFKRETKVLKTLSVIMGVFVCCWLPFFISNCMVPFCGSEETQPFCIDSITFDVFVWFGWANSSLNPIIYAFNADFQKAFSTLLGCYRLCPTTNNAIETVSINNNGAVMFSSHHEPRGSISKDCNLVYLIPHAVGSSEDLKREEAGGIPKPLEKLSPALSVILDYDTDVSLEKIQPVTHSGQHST

What is called ED50 is the dose that gives a 50% effect, or the effect in half of the subjects. A higher ED50 goes with a need for a large dose. As to `O=C(CCCN1CCC(O)(c2ccc(Cl)cc2)CC1)c1ccc(F)cc1` [HALOPERIDOL], the ED50 with Rattus norvegicus [1] was found to be 0.22 mg/kg; in the test on Rattus norvegicus [3], 0.077 mg/kg; in the test on Rattus norvegicus [5], 0.29 mg/kg; in the test on Rattus norvegicus [6], 0.043 mg/kg; in the test filed under Rattus norvegicus [7], 0.6 mg/kg; in the test filed under Mus musculus it was 0.11 mg/kg. The compound further registered an ED50 with Rattus norvegicus [9] of 0.65 mg/kg. Besides, the Activity in the test on Rattus norvegicus [2] is -26%. The Change in the test on Rattus norvegicus [4] is listed as -30%; in the test on Rattus norvegicus [8], -35%.

Turning to `CN1CCN(C2=Nc3cc(Cl)ccc3Nc3ccccc32)CC1` [CLOZAPINE], the Activity in the test on Rattus norvegicus [10] is 39%; in the test on Rattus norvegicus [12] it was 0%. The ED50 is 29.3 mg/kg with Rattus norvegicus [1]; 7.4 mg/kg in the test on Rattus norvegicus [3]; 0.43 mg/kg with Rattus norvegicus [5]; 11.3 mg/kg in the test on Rattus norvegicus [6]; > 40 mg/kg in the test listed under Rattus norvegicus [7]. Besides, the figures for the Change with Rattus norvegicus [11] and with Rattus norvegicus [13] were 37% and -79%, respectively.

By IC50 is commonly meant the point on the concentration scale where inhibition reaches its midpoint. A lower IC50 goes with higher potency. Regarding `COc1cc(C(C)=O)ccc1OCCCN1CCC(c2noc3cc(F)ccc23)CC1` [ILOPERIDONE], the Change in the test with Rattus norvegicus [14] is listed as -41%; in the test with Rattus norvegicus [19], -40%; in the test on Rattus norvegicus [22], 45%; in the test on Rattus norvegicus [24] it was 81%. Also, the IC50 was 0.21 µM in test [15]; 0.009 µM in [17]; > 1 µM in [20]; 0.009 µM in test [21]; 0.75 µM on D(1A) dopamine receptor; 0.064 µM in test [23]. For the same compound, the ED50 in the test with Rattus norvegicus [1] is 5.2 mg/kg; in the test on Rattus norvegicus [18], 30.7 mg/kg; in the test on Rattus norvegicus [3], 0.15 mg/kg; in the test on Rattus norvegicus [5] it was 0.07 mg/kg; in the test with Rattus norvegicus [6], 0.7 mg/kg; in the test filed under Rattus norvegicus [7], 34.8 mg/kg. The ED50 in the test filed under Mus musculus was determined as 0.095 mg/kg; in the test on Rattus norvegicus [25] it was 1.03 mg/kg. The Activity in the test on Rattus norvegicus [16] was 31%.

For `Cc1nc2n(c(=O)c1CCN1CCC(c3noc4cc(F)ccc34)CC1)CCCC2` [RISPERIDONE], the median effective dose (ED50) in the test with Rattus norvegicus [1] came to 1.3 mg/kg; with Rattus norvegicus [18] it was 5.7 mg/kg; with Rattus norvegicus [3], 0.13 mg/kg; with Rattus norvegicus [6], 0.48 mg/kg; in the test filed under Rattus norvegicus [7], 3.2 mg/kg; in the test listed under Mus musculus, 0.062 mg/kg. In addition, the Activity in the test on Rattus norvegicus [26] was determined as 27%.
